Measured values from article PMC3249179 (European Journal of Clinical Pharmacology, 2011).
Like-named read-outs stand apart in the source and are kept apart here. Marks after values point to notes of the source that are not given here. Values belong to the compound of their own block, whether it stands above or below them.

Experiments:
[1] = APZ 3 mg with CYP3A4 inhibitor itraconazole 100 mg; Japanese EM subjects; cited from earlier work
CYP2D6 [2] = assay: Calculation of the contribution of CYP2D6 to APZ metabolism; parameters: species or system healthy Japanese male volunteers; details: before CYP inhibition
[3] = assay type: in vivo, healthy Japanese male volunteers; details: for AUC ratio (period II/period I) / CL/F ratio (period II/period I) / Cmax ratio (period II/period I) / t1/2,z ratio (period II/period I) / tmax difference (period II − period I): APZ + PRX vs APZ alone; for AUC ratio (period II/period I) / CL/F ratio (period II/period I) / Cmax ratio (period II/period I) / t1/2,z ratio (period II/period I): geometric mean ratio; for tmax difference (period II − period I): mean difference
[4] = assay type: in vivo, healthy Japanese male volunteers; details: for AUC ratio (period II/period I) / CL/F ratio (period II/period I) / Cmax ratio (period II/period I) / t1/2,z ratio (period II/period I) / tmax difference (period II − period I): APZ + FLV vs APZ alone; for AUC ratio (period II/period I) / CL/F ratio (period II/period I) / Cmax ratio (period II/period I) / t1/2,z ratio (period II/period I): geometric mean ratio; for tmax difference (period II − period I): mean difference
How it was run: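 Healthy Japanese men aged 20–40 y (BMI 18.5–25.0), CYP2D6-genotyped from blood DNA; 7 per genotype randomly selected. Period I: 3 mg APZ tablet orally, fasting; 34-day washout. Fluvoxamine pretreatment 6 days, then APZ given at SSRI steady state, fluvoxamine continued 14 days. Heparinized plasma sampled predose to 336 h, stored −20°C; APZ and DAPZ by LC-MS/MS. Mean ± SD; per-subject period II/I GMR.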

[5] = cited from earlier work
CYP2D6 [6] = details: coadministration of FLV (100 mg q.d.); cited from earlier work
CYP3A4 [7] = details: coadministration of FLV (100 mg q.d.); cited from earlier work
CYP3A4 [8] = test system: CYP3A4; parameters: species or system healthy Japanese male volunteers; details: FLV 100 mg/day, calculated from APZ CL/F
[9] = clinical doses of PRX (20–30 mg q.d.); cited from earlier work
[10] = CYP2D6 EM, APZ + PRX 20 mg/day (period II), single oral 3 mg APZ, mean ± SD
[11] = CYP2D6 EM, APZ alone (period I), PRX group, single oral 3 mg APZ, mean ± SD
[12] = CYP2D6 IM, APZ + PRX 20 mg/day (period II), single oral 3 mg APZ, mean ± SD
[13] = CYP2D6 IM, APZ alone (period I), PRX group, single oral 3 mg APZ, mean ± SD
[14] = male, human, plasma, oral, 3 mg
[15] = CYP2D6 EM, APZ + FLV 100 mg/day (period II), single oral 3 mg APZ, mean ± SD
[16] = CYP2D6 EM, APZ alone (period I), FLV group, single oral 3 mg APZ, mean ± SD
[17] = CYP2D6 IM, APZ + FLV 100 mg/day (period II), single oral 3 mg APZ, mean ± SD
[18] = CYP2D6 IM, APZ alone (period I), FLV group, single oral 3 mg APZ, mean ± SD

- percent contribution of CYP2D6 to total CL/F (metabolic activity) of APZ (CYP2D6 [2]; CYP2D6 EM, FLV coadministration group): 40%
- percent contribution of CYP2D6 to total CL/F (metabolic activity) of APZ (CYP2D6 [2]; CYP2D6 EM, PRX coadministration group): 62%
- percent contribution of CYP2D6 to total CL/F (metabolic activity) of APZ (CYP2D6 [2]; CYP2D6 IM, FLV coadministration group): 18%
- percent contribution of CYP2D6 to total CL/F (metabolic activity) of APZ (CYP2D6 [2]; CYP2D6 IM, PRX coadministration group): 24%
- decrease in CL/F by coadministration of PRX ([3]; CYP2D6 EM subjects): 58%
- increase in Cmax by coadministration of PRX ([3]; CYP2D6 EM subjects): 39%
- CL/F [3, 10]: 2.22 ± 0.31 L/h
- AUC ratio (period II/period I) ([3]; CYP2D6 EM): 2.40^a
- CL/F ratio (period II/period I) ([3]; CYP2D6 EM): 0.42^a
- Cmax ratio (period II/period I) ([3]; CYP2D6 EM): 1.39^a
- t1/2,z ratio (period II/period I) ([3]; CYP2D6 EM): 1.83^a
- CL/F [3, 11]: 5.42 ± 1.25 L/h
- decrease in CL/F by coadministration of PRX ([3]; CYP2D6 IM subjects): 23%
- CL/F [3, 12]: 1.78 ± 0.20 L/h
- AUC ratio (period II/period I) ([3]; CYP2D6 IM): 1.30^a
- CL/F ratio (period II/period I) ([3]; CYP2D6 IM): 0.77^a
- Cmax ratio (period II/period I) ([3]; CYP2D6 IM): 1.27^a
- t1/2,z ratio (period II/period I) ([3]; CYP2D6 IM): 1.21^a
- CL/F [3, 13]: 2.32 ± 0.33 L/h
- interindividual variability in CL/F ([3]; EM subjects of PRX group, APZ alone): 23 % CV
- interindividual variability in CL/F ([3]; EM subjects, coadministration of PRX): 14 % CV
- interindividual variability in CL/F ([3]; IM subjects of PRX group, APZ alone): 14 % CV
- AUC [3, 14]: 1320 ng·h/mL
- Cmax [3, 14]: 14.5 ± 3.4 ng/mL
- half-life [3, 14]: 107 ± 18.9 h
- tmax ([3]; male, human, plasma, oral, 3 mg, tmax, CYP2D6 IM, APZ alone (period I), PRX group, single oral 3 mg APZ, mean ± SD): 3.3 ± 1.6 h
- tmax ([3]; male, human, plasma, oral, tmax, coadministration of APZ with PRX in period II): ~2 h
- AUC ([3]; male, human, plasma, po, 3 mg): 582 ± 150 ng·h/mL
- Cmax ([3]; male, human, plasma, po, 3 mg): 12.6 ± 2.6 ng/mL
- half-life ([3]; male, human, plasma, po, 3 mg): 60.7 ± 9.2 h
- CL/F [4, 15]: 2.03 ± 0.46 L/h
- AUC ratio (period II/period I) ([4]; CYP2D6 EM): 1.63^a
- CL/F ratio (period II/period I) ([4]; CYP2D6 EM): 0.61^a
- Cmax ratio (period II/period I) ([4]; CYP2D6 EM): 1.39^a
- t1/2,z ratio (period II/period I) ([4]; CYP2D6 EM): 1.44^a
- CL/F [4, 16]: 3.30 ± 0.59 L/h
- decrease in CL/F by coadministration of fluvoxamine ([4]; CYP2D6 EMs): 39%
- CL/F [4, 17]: 1.26 ± 0.35 L/h
- AUC ratio (period II/period I) ([4]; CYP2D6 IM): 1.65^a
- CL/F ratio (period II/period I) ([4]; CYP2D6 IM): 0.60^a
- Cmax ratio (period II/period I) ([4]; CYP2D6 IM): 1.27^a
- t1/2,z ratio (period II/period I) ([4]; CYP2D6 IM): 1.49^a
- tmax difference (period II − period I) ([4]; CYP2D6 IM): 0.00^b h
- CL/F [4, 18]: 2.10 ± 0.69 L/h
- decrease in CL/F by coadministration of fluvoxamine ([4]; CYP2D6 IMs): 40%
- decrease in CL/F in period II (FLV) compared with period I ([4]; both the IM and EM subjects): approximately 40%
- AUC [4, 14]: 1540 ng·h/mL
- Cmax [4, 14]: 15.3 ± 3.4 ng/mL
- half-life [4, 14]: 105 ± 6.8 h
- tmax ([4]; male, human, plasma, oral, 3 mg, tmax, CYP2D6 IM, APZ alone (period I), FLV group, single oral 3 mg APZ, mean ± SD): 3 ± 1.8 h
- AUC ([4]; male, human, plasma, po, 3 mg): 935 ± 173 ng·h/mL
- Cmax ([4]; male, human, plasma, po, 3 mg): 14.7 ± 2.9 ng/mL
SMILES: O=C1CCc2ccc(OCCCCN3CCN(c4cccc(Cl)c4Cl)CC3)cc2N1 [Aripiprazole, aripiprazole]
- decrease in CL/F [1]: 27%

- Cmax [3, 10]: 0.9 ± 0.1 ng/mL
- tmax [3, 10]: 89.1 ± 38.5 h
- AUC ratio (period II/period I) ([3]; CYP2D6 EM): 1.21
- Cmax ratio (period II/period I) ([3]; CYP2D6 EM): 0.67
- t1/2,z ratio (period II/period I) ([3]; CYP2D6 EM): 1.91
- tmax difference (period II − period I) ([3]; CYP2D6 EM): 37.71 h
- Cmax [3, 11]: 1.3 ± 0.3 ng/mL
- t1/2,z [3, 11]: 86.1 ± 10.7 h
- tmax [3, 11]: 51.4 ± 16.6 h
- Cmax [3, 12]: 0.8 ± 0.1 ng/mL
- tmax [3, 12]: 133.7 ± 27.2 h
- AUC ratio (period II/period I) ([3]; CYP2D6 IM): 0.89
- Cmax ratio (period II/period I) ([3]; CYP2D6 IM): 0.88
- t1/2,z ratio (period II/period I) ([3]; CYP2D6 IM): 0.73
- tmax difference (period II − period I) ([3]; CYP2D6 IM): 30.71 h
- Cmax [3, 13]: 1.0 ± 0.2 ng/mL
- tmax [3, 13]: 103.0 ± 38.7 h
- Cmax [4, 15]: 1.6 ± 0.2 ng/mL
- t1/2,z [4, 15]: 227.8 ± 63.2 h
- tmax [4, 15]: 72.0 ± 0.0 h
- AUC ratio (period II/period I) ([4]; CYP2D6 EM): 2.05^a
- Cmax ratio (period II/period I) ([4]; CYP2D6 EM): 1.23^a
- t1/2,z ratio (period II/period I) ([4]; CYP2D6 EM): 2.00^a
- tmax difference (period II − period I) ([4]; CYP2D6 EM): 12.00^b h
- Cmax [4, 16]: 1.3 ± 0.3 ng/mL
- t1/2,z [4, 16]: 115.0 ± 39.6 h
- tmax [4, 16]: 60.0 ± 13.1 h
- Cmax [4, 17]: 1.2 ± 0.3 ng/mL
- tmax [4, 17]: 157.7 ± 36.3 h
- Cmax ratio (period II/period I) ([4]; CYP2D6 IM): 0.95^a
- tmax difference (period II − period I) ([4]; CYP2D6 IM): 37.71^b h
- Cmax [4, 18]: 1.2 ± 0.3 ng/mL
- tmax [4, 18]: 120.0 ± 41.6 h
SMILES: O=c1ccc2ccc(OCCCCN3CCN(c4cccc(Cl)c4Cl)CC3)cc2[nH]1 [Dehydroaripiprazole, dehydroaripiprazole]
- excretion in urine and feces [5]: almost no

- percent inhibition of CYP3A4 by coadministration of FLV (CYP3A4 [8]; CYP2D6 EM subjects): 64%
- percent inhibition of CYP3A4 by coadministration of FLV (CYP3A4 [8]; CYP2D6 IM subjects): 48%
SMILES: COCCCC/C(=N\OCCN)c1ccc(C(F)(F)F)cc1 [FLV, fluvoxamine]
- effect on the PK of desipramine and metoprolol (CYP2D6 substrates) (CYP2D6 [6]): without significantly affecting
- increase in blood concentration of CYP3A4 substrates (CYP3A4 [7]): several-fold

SMILES: Fc1ccc([C@@H]2CCNC[C@H]2COc2ccc3c(c2)OCO3)cc1 [PRX, paroxetine]
- steady-state blood concentrations [9]: 35 to 43 ng/mL
